Measurements from ChEMBL document CHEMBL1130231, “Betidamino acid scan of the GnRH antagonist acyline” (J Med Chem, 1997).
Activity calls are given as the source filed them. The calls are words filed in the database; no cut-off is given here.

Key:
Rattus norvegicus [1] = assay: Ratio of ovulated rats to total number of rats determined in a anti-ovulatory assay by administering 5 microg of compound; 0/8; format: functional, organism-based
Rattus norvegicus [2] = assay: Ratio of ovulated rats to total number of rats determined in a anti-ovulatory assay by administering 2.5 microg of compound; 2/8; format: functional, organism-based
[3] = target: T1, Gonadotropin-releasing hormone receptor (Rattus norvegicus, UniProt P30969); assay: Inhibition of binding of radiolabeled histrelin to Gonadotropin-releasing hormone receptor (GnRHr) in rat pituitary gland membranes; format: cell membranes, Membrane
T1 sequence (P30969 whole entry): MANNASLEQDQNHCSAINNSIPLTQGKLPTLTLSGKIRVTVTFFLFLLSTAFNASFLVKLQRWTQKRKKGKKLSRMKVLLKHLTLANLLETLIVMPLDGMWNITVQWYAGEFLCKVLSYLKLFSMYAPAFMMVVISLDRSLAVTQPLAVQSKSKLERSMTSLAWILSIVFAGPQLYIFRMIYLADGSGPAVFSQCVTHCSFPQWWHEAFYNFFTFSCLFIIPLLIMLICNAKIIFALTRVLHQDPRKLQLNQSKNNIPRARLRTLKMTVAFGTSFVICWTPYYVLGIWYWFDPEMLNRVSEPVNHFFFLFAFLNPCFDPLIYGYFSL
In short: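 Rat anterior pituitary membranes (male and female glands equal numbers), homogenized in 0.32 M sucrose/aprotinin, 4000g pellet, diluted 15-fold in 10 mM Hepes, 0.2% BSA, pH 7.6. Filtration onto PEI-treated glass filters, scintillation counting. IC50 in nM, duplicate, n = 1.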

Row | SMILES | IC50 [3] [nM] | also measured
1 | CC(=O)Nc1ccc(C[C@H](NC(=O)[C@@H](NC=O)NC(=O)[C@@H](Cc2cccnc2)NC(=O)[C@@H](Cc2ccc(Cl)cc2)NC(=O)[C@@H](Cc2ccc3ccccc3c2)NC(C)=O)C(=O)N[C@H](Cc2ccc(NC(C)=O)cc2)C(=O)N[C@@H](CC(C)C)C(=O)N[C@@H](CCCCNC(C)C)C(=O)N2CCC[C@@H]2C(=O)N[C@H](C)C(N)=O)cc1 (single isomer, unassigned) |  | ov. rat/total (Rattus norvegicus [1]): Active
2 | CC(=O)Nc1ccc(C[C@H](NC(=O)[C@H](CO)NC(=O)[C@@H](Cc2cccnc2)NC(=O)[C@@H](Cc2ccc(Cl)cc2)NC(=O)[C@@H](Cc2ccc3ccccc3c2)NC(C)=O)C(=O)N[C@@H](C(=O)N[C@@H](CC(C)C)C(=O)N[C@@H](CCCCNC(C)C)C(=O)N2CCC[C@@H]2C(=O)N[C@H](C)C(N)=O)N(C)C(=O)c2ccc(NC(C)=O)cc2)cc1 (mixture of isomers) |  | ov. rat/total (Rattus norvegicus [2]): Partially active
3 | CC(=O)Nc1ccc(C[C@H](NC(=O)[C@H](CO)NC(=O)[C@@H](Cc2cccnc2)NC(=O)[C@@H](NC(=O)c2cnccn2)NC(=O)[C@@H](Cc2ccc3ccccc3c2)NC(C)=O)C(=O)N[C@H](Cc2ccc(NC(C)=O)cc2)C(=O)N[C@@H](CC(C)C)C(=O)N[C@@H](CCCCNC(C)C)C(=O)N2CCC[C@H]2C(=O)N[C@H](C)C(N)=O)cc1 | 2000 | 
4 | CC(=O)Nc1ccc(C[C@H](NC(=O)[C@H](NC(=O)[C@@H](Cc2cccnc2)NC(=O)[C@@H](Cc2ccc(Cl)cc2)NC(=O)[C@@H](Cc2ccc3ccccc3c2)NC(C)=O)N(C)C=O)C(=O)N[C@H](Cc2ccc(NC(C)=O)cc2)C(=O)N[C@@H](CC(C)C)C(=O)N[C@@H](CCCCNC(C)C)C(=O)N2CCC[C@H]2C(=O)N[C@H](C)C(N)=O)cc1 (single isomer, unassigned) | 0.9 | 
5 | CC(=O)Nc1ccc(C[C@H](NC(=O)[C@H](CO)NC(=O)[C@@H](Cc2cccnc2)NC(=O)[C@@H](Cc2ccc(Cl)cc2)NC(=O)[C@H](NC(C)=O)N(C)C(=O)c2ccc3ccccc3c2)C(=O)N[C@H](Cc2ccc(NC(C)=O)cc2)C(=O)N[C@@H](CC(C)C)C(=O)N[C@@H](CCCCNC(C)C)C(=O)N2CCC[C@H]2C(=O)N[C@H](C)C(N)=O)cc1 | 9.2 | 
6 | CC(=O)Nc1ccc(C[C@H](NC(=O)[C@H](CO)NC(=O)[C@@H](NC(=O)c2cccnc2)NC(=O)[C@@H](Cc2ccc(Cl)cc2)NC(=O)[C@@H](Cc2ccc3ccccc3c2)NC(C)=O)C(=O)N[C@H](Cc2ccc(NC(C)=O)cc2)C(=O)N[C@@H](CC(C)C)C(=O)N[C@@H](CCCCNC(C)C)C(=O)N2CCC[C@H]2C(=O)N[C@H](C)C(N)=O)cc1 | 0.63 | 
7 | CC(=O)Nc1ccc(C[C@H](NC(=O)[C@H](CO)NC(=O)[C@@H](Cc2cccnc2)NC(=O)[C@H](NC(=O)[C@@H](Cc2ccc3ccccc3c2)NC(C)=O)N(C)C(=O)c2ccc(Cl)cc2)C(=O)N[C@H](Cc2ccc(NC(C)=O)cc2)C(=O)N[C@@H](CC(C)C)C(=O)N[C@@H](CCCCNC(C)C)C(=O)N2CCC[C@H]2C(=O)N[C@H](C)C(N)=O)cc1 | 1.2 | 
8 | CC(=O)Nc1ccc(C[C@H](NC(=O)[C@H](CO)NC(=O)[C@@H](Cc2cccnc2)NC(=O)[C@@H](Cc2ccc(Cl)cc2)NC(=O)[C@@H](Cc2ccc3ccccc3c2)NC(C)=O)C(=O)N[C@H](Cc2ccc(NC(C)=O)cc2)C(=O)N[C@@H](NC(C)=O)C(=O)N[C@@H](CCCCNC(C)C)C(=O)N2CCC[C@H]2C(=O)N[C@H](C)C(N)=O)cc1 | 5 | 
9 | CC(=O)Nc1ccc(C[C@H](NC(=O)[C@H](CO)NC(=O)[C@@H](Cc2cccnc2)NC(=O)[C@@H](Cc2ccc(Cl)cc2)NC(=O)[C@@H](NC(C)=O)NC(=O)c2ccc3ccccc3c2)C(=O)N[C@H](Cc2ccc(NC(C)=O)cc2)C(=O)N[C@@H](CC(C)C)C(=O)N[C@@H](CCCCNC(C)C)C(=O)N2CCC[C@H]2C(=O)N[C@H](C)C(N)=O)cc1 | 3 | 
10 | CC(=O)Nc1ccc(C[C@H](NC(=O)[C@@H](NC(=O)[C@@H](Cc2cccnc2)NC(=O)[C@@H](Cc2ccc(Cl)cc2)NC(=O)[C@@H](Cc2ccc3ccccc3c2)NC(C)=O)N(C)C=O)C(=O)N[C@H](Cc2ccc(NC(C)=O)cc2)C(=O)N[C@@H](CC(C)C)C(=O)N[C@@H](CCCCNC(C)C)C(=O)N2CCC[C@H]2C(=O)N[C@H](C)C(N)=O)cc1 (single isomer, unassigned) | 5.5 | 
11 | CC(=O)Nc1ccc(C[C@H](NC(=O)[C@H](CO)NC(=O)[C@@H](Cc2cccnc2)NC(=O)[C@@H](Cc2ccc(Cl)cc2)NC(=O)[C@@H](Cc2ccc3ccccc3c2)NC(C)=O)C(=O)N[C@H](Cc2ccc(NC(C)=O)cc2)C(=O)N[C@@H](CNC(=O)C(C)C)C(=O)N[C@@H](CCCCNC(C)C)C(=O)N2CCC[C@H]2C(=O)N[C@H](C)C(N)=O)cc1 | 2 | 
12 | CC(=O)Nc1ccc(C[C@H](NC(=O)[C@H](CO)NC(=O)[C@@H](Cc2cccnc2)NC(=O)[C@@H](Cc2ccc(Cl)cc2)NC(=O)[C@@H](Cc2ccc3ccccc3c2)NC(C)=O)C(=O)N[C@H](Cc2ccc(NC(C)=O)cc2)C(=O)N[C@@H](CC(C)C)C(=O)N[C@@H](CCCCNC(C)C)C(=O)N2CCC[C@H]2C(=O)N[C@H](C(N)=O)N(C)C=O)cc1 | 0.67 | 
13 | CC(=O)Nc1ccc(C[C@@H](NC(=O)[C@@H](NC(=O)c2ccc(NC(C)=O)cc2)NC(=O)[C@H](CO)NC(=O)[C@@H](Cc2cccnc2)NC(=O)[C@@H](Cc2ccc(Cl)cc2)NC(=O)[C@@H](Cc2ccc3ccccc3c2)NC(C)=O)C(=O)N[C@@H](CC(C)C)C(=O)N[C@@H](CCCCNC(C)C)C(=O)N2CCC[C@H]2C(=O)N[C@H](C)C(N)=O)cc1 | 0.51 | 
14 | CC(=O)Nc1ccc(C[C@H](NC(=O)[C@H](CO)NC(=O)[C@@H](Cc2cccnc2)NC(=O)[C@@H](Cc2ccc(Cl)cc2)NC(=O)[C@@H](Cc2ccc3ccccc3c2)NC(C)=O)C(=O)N[C@H](Cc2ccc(NC(C)=O)cc2)C(=O)N[C@H](C(=O)N[C@@H](CCCCNC(C)C)C(=O)N2CCC[C@H]2C(=O)N[C@H](C)C(N)=O)N(C)C(=O)C(C)C)cc1 | 0.53 | 
15 | CC(=O)Nc1ccc(C[C@H](NC(=O)[C@H](CO)NC(=O)[C@@H](NC(=O)[C@@H](Cc2ccc(Cl)cc2)NC(=O)[C@@H](Cc2ccc3ccccc3c2)NC(C)=O)N(C)C(=O)c2cccnc2)C(=O)N[C@H](Cc2ccc(NC(C)=O)cc2)C(=O)N[C@@H](CC(C)C)C(=O)N[C@@H](CCCCNC(C)C)C(=O)N2CCC[C@H]2C(=O)N[C@H](C)C(N)=O)cc1 (single isomer, unassigned) | 36 | 
16 | CC(=O)Nc1ccc(C[C@H](NC(=O)[C@H](CO)NC(=O)[C@@H](Cc2cccnc2)NC(=O)[C@@H](Cc2ccc(Cl)cc2)NC(=O)[C@@H](Cc2ccc3ccccc3c2)NC(C)=O)C(=O)N[C@H](C(=O)N[C@@H](CC(C)C)C(=O)N[C@@H](CCCCNC(C)C)C(=O)N2CCC[C@H]2C(=O)N[C@H](C)C(N)=O)N(C)C(=O)c2ccc(NC(C)=O)cc2)cc1 (mixture of isomers) | 5.3 | 
17 | CC(=O)Nc1ccc(C[C@H](NC(=O)[C@@H](NC(=O)CO)NC(=O)[C@@H](Cc2cccnc2)NC(=O)[C@@H](Cc2ccc(Cl)cc2)NC(=O)[C@@H](Cc2ccc3ccccc3c2)NC(C)=O)C(=O)N[C@H](Cc2ccc(NC(C)=O)cc2)C(=O)N[C@@H](CC(C)C)C(=O)N[C@@H](CCCCNC(C)C)C(=O)N2CCC[C@H]2C(=O)N[C@H](C)C(N)=O)cc1 (single isomer, unassigned) | 0.056 | 
18 | CC(=O)Nc1ccc(C[C@H](NC(=O)[C@H](CO)NC(=O)[C@@H](Cc2cccnc2)NC(=O)[C@@H](Cc2ccc(Cl)cc2)NC(=O)[C@H](NC(C)=O)NC(=O)c2ccc3ccccc3c2)C(=O)N[C@H](Cc2ccc(NC(C)=O)cc2)C(=O)N[C@@H](CC(C)C)C(=O)N[C@@H](CCCCNC(C)C)C(=O)N2CCC[C@H]2C(=O)N[C@H](C)C(N)=O)cc1 | 0.88 | 
19 | CC(=O)Nc1ccc(C[C@H](NC(=O)[C@H](CO)NC(=O)[C@@H](Cc2cccnc2)NC(=O)[C@@H](Cc2ccc(Cl)cc2)NC(=O)[C@@H](Cc2ccc3ccccc3c2)NC(C)=O)C(=O)N[C@H](Cc2ccc(NC(C)=O)cc2)C(=O)N[C@@H](CC(C)C)C(=O)N[C@@H](CCCCNC(C)C)C(=O)N2CCC[C@H]2C(=O)N[C@H](NC=O)C(N)=O)cc1 (single isomer, unassigned) | 0.59 | 
20 | CC(=O)Nc1ccc(C[C@H](NC(=O)[C@H](CO)NC(=O)[C@H](NC(=O)c2cccnc2)NC(=O)[C@@H](Cc2ccc(Cl)cc2)NC(=O)[C@@H](Cc2ccc3ccccc3c2)NC(C)=O)C(=O)N[C@H](Cc2ccc(NC(C)=O)cc2)C(=O)N[C@@H](CC(C)C)C(=O)N[C@@H](CCCCNC(C)C)C(=O)N2CCC[C@H]2C(=O)N[C@H](C)C(N)=O)cc1 | 0.76 | 
21 | CC(=O)Nc1ccc(C[C@H](NC(=O)[C@H](CO)NC(=O)[C@@H](Cc2cccnc2)NC(=O)[C@@H](NC(=O)[C@@H](Cc2ccc3ccccc3c2)NC(C)=O)N(C)C(=O)c2ccc(Cl)cc2)C(=O)N[C@H](Cc2ccc(NC(C)=O)cc2)C(=O)N[C@@H](CC(C)C)C(=O)N[C@@H](CCCCNC(C)C)C(=O)N2CCC[C@H]2C(=O)N[C@H](C)C(N)=O)cc1 (mixture of isomers) | 280 | 
22 | CC(=O)Nc1ccc(C[C@@H](NC(=O)[C@H](NC(=O)[C@H](CO)NC(=O)[C@@H](Cc2cccnc2)NC(=O)[C@@H](Cc2ccc(Cl)cc2)NC(=O)[C@@H](Cc2ccc3ccccc3c2)NC(C)=O)N(C)C(=O)c2ccc(NC(C)=O)cc2)C(=O)N[C@@H](CC(C)C)C(=O)N[C@@H](CCCCNC(C)C)C(=O)N2CCC[C@H]2C(=O)N[C@H](C)C(N)=O)cc1 | 0.43 | 
